From PubChem
OX1R antag-1: OX1R (HCRTR1) antagonists, primary screen, fluorescence, CHO/OX1R cells, Fluo-8 calcium, orexin A. Orexin/Hypocretin receptor type 1 (Homo sapiens), O43613. Fluo-8 calcium fluorescence. inhibition, % at 5 µM. 0.43% of 330,000 active. AID 434989, 2010;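 active = inhibition above its plate's threshold, mean inhibition of all tested compounds on the plate plus 3 SD, cut at about 37% in these data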;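 also: 0% = orexin A challenge wells and 100% = SB-334867-A antagonist wells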
OX1R antag-2: antagonists of human orexin 1 receptor (OX1R); OX1R-expressing cells, FRET antagonist read-out; 1.8% of 330,000 active; inhibition, % at 6.6 µM; in the data active = inhibition mostly above about 38%, no sharp cut-off; inactive = mostly below about 40%;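 also: 0% = agonist challenge alone and 100% = reference antagonist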
CHO parental Ca: ATP-evoked calcium signal inhibitors, parental CHO, primary screen, counter-screen for OX1R antagonist project, cell-based, fluorescence, Fluo-8 calcium dye; parental CHO-K1, ATP-induced calcium, Fluo-8 fluorescence; inhibition, % at 5.6 µM; 0.63% of 330,000 active; AID 463079, 2010;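 active = inhibition above that plate's mean sample inhibition plus 3 SD, cut at about 26% in these data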;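 also: 0% = ATP-challenged DMSO wells and 100% = DMSO wells without ATP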
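Assay system: untransfected parental CHO cell line. Also added: ATP agonist challenge. Dosing: one dose, 5.6 µM nominal. Measured by: Fluo-8 fluorescence. Read-out: % inhibition. Benchmarks: ATP wells versus no-ATP DMSO wells. Repeats: no replicates.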
TAAR1 antag: human TAAR1 antagonists, primary screen, Fluo-8 calcium fluorescence, CHO RD-HGA16 cells. AID 624466, 2012. inhibition, % at 3 µM. Trace amine-associated receptor 1 (Homo sapiens), Q96RJ0. antagonist. 1.5% of 360,000 active;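 active = inhibition above a per-plate cutoff, the mean inhibition of test compounds on that plate plus 3 SD, cut at about 49% in these data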;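 also: 0% = DMSO plus EC80 beta-PEA response and 100% = DMSO alone without agonist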
Target sequence (Q96RJ0 whole entry, looked up): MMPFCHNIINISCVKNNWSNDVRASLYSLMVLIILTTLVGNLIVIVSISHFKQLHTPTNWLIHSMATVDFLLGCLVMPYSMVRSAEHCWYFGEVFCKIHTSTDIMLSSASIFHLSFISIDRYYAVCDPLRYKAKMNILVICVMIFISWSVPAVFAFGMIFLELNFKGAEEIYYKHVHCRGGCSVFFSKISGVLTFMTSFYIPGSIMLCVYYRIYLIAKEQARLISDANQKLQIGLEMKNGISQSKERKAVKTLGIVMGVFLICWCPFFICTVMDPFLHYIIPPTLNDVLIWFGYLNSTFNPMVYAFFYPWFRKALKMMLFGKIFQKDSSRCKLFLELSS
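System: RD-HGA16 CHO cells with stable hTAAR1 and Gα16 | Probe or stimulus: EC80 β-phenethylamine stimulus | Dosing: 3 µM, single point | Times: Dye loading 75 min at 37 °C, then 30 min room temperature | Measured by: Fluo-8 calcium-sensitive fluorescence | Read-out basis: % inhibition of agonist calcium response | Replicates: n of 1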
TAAR1 agonist: human TAAR1 agonists, primary screen, Fluo-8 calcium fluorescence, CHO RD-HGA16 cells; 0.99% of 360,000 active; activation, % at 3 µM; vehicle wells 0%, saturating PEA agonist 100%; AID 624467, 2012;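 active = activation above the mean activation of all test compounds in the run plus 3 SD, cut at about 38% in these data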
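Test system: RD-HGA16 (CHO) cells co-expressing Gα16 and hTAAR1 / Benchmarks: DMSO vehicle as 0%, PEA at EC100 as 100% / Repeats: no replicates (n 1) / Measure: % activation from peak over basal fluorescence ratio, DMSO-to-PEA scaled / Timing: 17-24 h plating, Fluo-8 75 min 37 °C, 30 min RT / Technique: kinetic Fluo-8 calcium fluorescence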
GPR7 antagonist: GPR7 receptor antagonists, primary screen, cell-based, fluorescence, single concentration. Neuropeptides B/W receptor type 1 (Homo sapiens), P48145. GPR7-expressing cells, fluorescence antagonist assay. inhibition, % at 4.4 µM. 1.1% of 290,000 active. AID 1861, 2009; in the data active = inhibition above about 16%, passing the limit was not always enough;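 also: cells stimulated with the agonist NPW; 0% = agonist with vehicle and 100% = vehicle without agonist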
Target sequence (P48145 whole entry, looked up): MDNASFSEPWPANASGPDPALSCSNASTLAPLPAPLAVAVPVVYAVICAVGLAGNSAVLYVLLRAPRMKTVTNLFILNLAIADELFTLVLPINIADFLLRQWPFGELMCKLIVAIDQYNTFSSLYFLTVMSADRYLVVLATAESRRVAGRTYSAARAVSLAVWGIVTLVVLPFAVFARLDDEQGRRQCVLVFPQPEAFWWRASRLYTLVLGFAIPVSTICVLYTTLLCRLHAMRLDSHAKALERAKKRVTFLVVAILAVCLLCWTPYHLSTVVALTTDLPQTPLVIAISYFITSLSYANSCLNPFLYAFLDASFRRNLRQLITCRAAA
TAAR1 ag confirm: human TAAR1 agonists, retest of hits, confirmation, Fluo-8 calcium fluorescence, CHO RD-HGA16 cells; activation, % at 3 µM; scaled: DMSO 0%, maximal phenethylamine 100%; 82% of 2,400 active; shares compounds with TAAR1 agonist;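 active = activation above a cutoff set at the run's mean compound activation plus 3 SD, cut at about 39% in these data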
Ga16 nonsel ag: nonselective calcium mobilization agonists, CHO-Ga16 cells, counter-screen for hTAAR1 agonist project, cell-based, fluorescence, CHO-Ga16 parental line; shares compounds with TAAR1 agonist; AID 651787, 2012; activation, % at 3 µM; Fluo-8 calcium fluorescence; normalized to maximal ATP response, DMSO zero; 50% of 2,400 active;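 active = activation above the run cutoff, the mean activation over all tested wells plus 3 SD, cut at about 12% in these data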;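 also: 0% = DMSO wells and 100% = maximal ATP response on the peak over basal ratio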
TAAR1 desensitize: TAAR1 desensitization by agonist hits, confirmation, counter-screen for TAAR1 agonist project, cell-based, fluorescence, tachyphylaxis. shares compounds with TAAR1 agonist. CHO RD-HGA16 hTAAR1, Fluo-8 calcium, beta-PEA response inhibition. 46% of 2,400 active. inhibition, % at 3 µM. AID 651951, 2012;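 active = inhibition above the run cutoff, the mean inhibition of all test compounds plus 3 SD, cut at about 49% in these data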;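 also: beta-PEA stimulus applied at its EC80; loss of beta-PEA calcium signal after compound pretreatment read as receptor desensitization; 0% = DMSO with beta-PEA at EC80 and 100% = DMSO alone without agonist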
Ga16 antag count: inhibition of ATP-evoked calcium response in CHO-Ga16 cells, counter-screen for TAAR1 agonist project, cell-based, fluorescence; shares compounds with TAAR1 agonist; 39% of 2,400 active; inhibition, % at 3 µM; CHO-Ga16 ATP-induced calcium, Fluo-8 fluorescence;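 active = inhibition above the plate's mean compound inhibition plus 3 SD, computed per plate, cut at about 22% in these data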;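 also: 0% = EC80 ATP with DMSO and 100% = DMSO wells without ATP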
* marks the source's active call; other numbers are inactive results. This is a sample that favours compounds with a hit; in the whole collection about 4.5% have one here.

For CCCSc1ccc(C(=O)Nc2ccc(F)cc2F)cn1 the results were OX1R antag-1 -24, OX1R antag-2 18, CHO parental Ca 8, TAAR1 antag 29, TAAR1 agonist 67*, GPR7 antagonist -1, TAAR1 ag confirm 18, Ga16 nonsel ag 1, TAAR1 desensitize -12 and Ga16 antag count 2.
NC(Cc1ccc(C(F)(F)F)cc1)c1csc(Nc2cc(Oc3ccccc3)ncn2)n1 (stereo not drawn) was read as TAAR1 antag 9, TAAR1 agonist 48*, TAAR1 ag confirm 38*, Ga16 nonsel ag 21*, TAAR1 desensitize 43 and Ga16 antag count 38*.
Screening O=C(O)[C@H]1CCCC[C@H]1C(=O)Nc1ccc(S(=O)(=O)N2CCOCC2)cc1 returned OX1R antag-1 -10, OX1R antag-2 21, CHO parental Ca -5, TAAR1 antag -10, TAAR1 agonist 1 and GPR7 antagonist -12.
`O=C(NCc1ccc(Cl)cc1)c1ccc(Cn2cc(C(F)(F)F)ccc2=O)cc1` gave OX1R antag-1 -10, OX1R antag-2 -7, CHO parental Ca 2, TAAR1 antag 30, TAAR1 agonist 66*, GPR7 antagonist 6, TAAR1 ag confirm 22, Ga16 nonsel ag 24*, TAAR1 desensitize 28 and Ga16 antag count 26*.
For COC(=O)CCCCCCCCC(=O)Nc1nc2ccccc2s1 the results were OX1R antag-1 -36, OX1R antag-2 51, CHO parental Ca -17, TAAR1 antag 2, TAAR1 agonist 50*, GPR7 antagonist 4, TAAR1 ag confirm 76*, Ga16 nonsel ag 37*, TAAR1 desensitize 18 and Ga16 antag count 5.
COc1ccc2c(c1)C(=NNc1ccc(C(=O)O)cc1)c1cc(OC)ccc1-2 was read as OX1R antag-1 -12, OX1R antag-2 1, CHO parental Ca -4, TAAR1 antag -12, TAAR1 agonist 0 and GPR7 antagonist -35.
For O=C(COC(=O)c1ccc(O)cc1O)NC(=O)Cc1ccccc1 the results were TAAR1 antag 61*, TAAR1 agonist 143*, TAAR1 ag confirm 134*, Ga16 nonsel ag 71*, TAAR1 desensitize 88* and Ga16 antag count 42*.
`CCCOC1CCCN(C(=O)c2cc(Cl)c(Cl)cc2C(=O)O)C1` (stereo not drawn) gave OX1R antag-1 -9, OX1R antag-2 17, CHO parental Ca -8, TAAR1 antag 24, TAAR1 agonist 65*, GPR7 antagonist -13, TAAR1 ag confirm 82*, Ga16 nonsel ag 4, TAAR1 desensitize 51* and Ga16 antag count 15.
Screening COc1ccc(/C=C/CN2CCC(C(=O)NC(c3ccc(F)cc3)c3ccc4ccccc4n3)CC2)cc1 (stereo not drawn) returned TAAR1 antag 32, TAAR1 agonist 47*, TAAR1 ag confirm 40*, Ga16 nonsel ag 23*, TAAR1 desensitize 28 and Ga16 antag count 26*.
Screening C=CCn1c(C)cc(C2=NNC(=NCc3ccccc3)SC2)c1C returned OX1R antag-1 -11, OX1R antag-2 7, CHO parental Ca -7, TAAR1 antag -14, TAAR1 agonist 2 and GPR7 antagonist -5.
For FC(F)(F)c1cccnc1Oc1ccc(C2=NCCS2)cc1 the results were OX1R antag-1 -11, OX1R antag-2 8, CHO parental Ca -11, TAAR1 antag 57*, TAAR1 agonist 84*, GPR7 antagonist -15, TAAR1 ag confirm 58*, Ga16 nonsel ag 58*, TAAR1 desensitize 62* and Ga16 antag count 43*.
`C[C@@H](NC(=O)[C@@H]1CCCN1C(=O)[C@@H]1CCCN1C(=O)OC(C)(C)C)c1ccccc1` gave TAAR1 antag -6 and TAAR1 agonist 6.
O=C(NCCc1ccccc1Cl)[C@@H]1CCCN1C(=O)[C@@H](NC(=O)N1CCOCC1)c1ccccc1 was read as TAAR1 antag 3, TAAR1 agonist 42*, TAAR1 ag confirm 60*, Ga16 nonsel ag 4, TAAR1 desensitize 32 and Ga16 antag count 7.
Screening COC(=O)[C@]12C[C@H](CC(=O)NCCC(C)C)C(=O)N(Cc3ccc4c(c3)OCO4)C1=C[C@H](COCc1ccccc1)O[C@@H]2C returned TAAR1 antag -32 and TAAR1 agonist -2.
O=C(NCCc1cccs1)c1ccc(CS(=O)Cc2ccc(Cl)cc2)o1 (stereo not drawn) was read as OX1R antag-1 -23, OX1R antag-2 10, CHO parental Ca -24, TAAR1 antag 3, TAAR1 agonist 56*, GPR7 antagonist 15, TAAR1 ag confirm 62*, Ga16 nonsel ag 2, TAAR1 desensitize 36 and Ga16 antag count 5.
CC(=O)Oc1ccc2c(=O)c(Oc3ccccc3)coc2c1OC(C)=O was read as OX1R antag-1 -10, OX1R antag-2 18, CHO parental Ca 8, TAAR1 antag -13, TAAR1 agonist 0 and GPR7 antagonist 5.
NC(COCc1ccccc1)c1csc(NC(=O)Nc2cccc(Cl)c2)n1 (stereo not drawn) was read as TAAR1 antag 43, TAAR1 agonist 58*, TAAR1 ag confirm 51*, Ga16 nonsel ag 22*, TAAR1 desensitize 47 and Ga16 antag count 41*.
Screening Cc1ccc(-c2cc(C(=O)NNC(=O)c3csc(N4CCOCC4)n3)c3ccccc3n2)cc1 returned OX1R antag-1 -20, OX1R antag-2 8, CHO parental Ca -14, TAAR1 antag 43 and TAAR1 agonist 14.
`CCc1nc(Nc2ccc(F)cc2)c2oc3ccccc3c2n1` gave OX1R antag-1 -46, OX1R antag-2 0, CHO parental Ca -33, TAAR1 antag 8, TAAR1 agonist 8 and GPR7 antagonist -25.
